Laboratory results as given in ChEMBL document CHEMBL1123362, “Resolution, absolute configuration, and cholinergic enantioselectivity of (+)- and (-)-cis-2-methyl-5-[(dimethylamino)methyl]-1,3-oxathiolane methiodide” (1986).
“And” between values parts separate entries of the source, which are not always exact repeats. Equal values may be shown once.

Columns and labels:
[1] = Potency was evaluated on frog rectus abdominis; assay type: functional, Rectus abdominis muscle
[2] = organism: Cavia porcellus; assay: Potency was evaluated on guinea pig ileum; assay type: functional
In short: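 Isolated ileum strip in aerated (O₂ with 5% CO₂) Tyrode-type salt solution (glucose 5 mM) at 37 °C. Isotonic contractions recorded at 1 g loading tension. After 30 min equilibration, cumulative concentration-response curves were run without reaching supramaximal concentrations. Potency expressed as equipotent molar ratio versus carbachol. EPMR averages compared by t-test (p < 0.05).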

[3] = Compound was evaluated for the ratio of ED50 of nicotinic agonist (N) and ED50 of muscarinic agonist (M); assay type: functional
[4] = Equipotent molar ratio (EPMR) between ED50 and ED50 of carbachol calculated through the regression of the angular transformant of the fractional log concentration of agonist; assay type: functional

SMILES | ED50 [1] | ED50 [2] | Ratio [3] | Ratio [4]
C[C@H]1O[C@H](CN(C)C)CS1 (racemic) [listing 1 of 2 here] | 1.7e-05 | 2.76e-07 |  | 
C[C@@H]1O[C@H](C[N+](C)(C)C)CS1 (racemic) |  |  | 642 | 
C[C@H]1O[C@H](CN(C)C)CS1 (racemic) [listing 2 of 2 here] |  |  | 61.6 | 
C[C@@H]1O[C@H](C[N+](C)(C)C)CS1 (stereo in doubt; (+)-1) |  |  | 537 | 
C[C@H]1O[C@H](CN(C)C)CS1 (stereo in doubt; (+)-10) [listing 1 of 2 here] | 1.84e-05 | 6.13e-07 |  | 
C[C@H]1O[C@H](CN(C)C)CS1 (stereo in doubt; (+)-10) [listing 2 of 2 here] |  |  | 30 | 3 and 4.5
C[C@@H]1O[C@H](C[N+](C)(C)C)CS1 (stereo in doubt; (-)-1) |  |  | 64 | 
C[C@H]1O[C@H](CN(C)C)CS1 (stereo in doubt; (-)-10) [listing 1 of 2 here] | 1.12e-05 | 4.2e-07 |  | 
C[C@H]1O[C@H](CN(C)C)CS1 (stereo in doubt; (-)-10) [listing 2 of 2 here] |  |  | 26.6 | 2 and 2.8
C[N+](C)(C)CCOC(N)=O.[Cl-] [CARBACHOL] | 4.04e-06 | 2.11e-07 | 19.2 | 1
C[C@@H]1O[C@H](C[N+](C)(C)C)C[C@H]1O [MUSCARINE] | >0.0005 | 7.94e-08 | > 6300 | 
